Type in all cases: biochemical
In assay [1] the target is T1, FLuc (Photinus pyralis luciferase) (Photinus pyralis, UniProt P08659). The experiment in a line: luminescence inhibition, 1536-well CRC. An outline of the steps:
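Purified wild-type Photinus pyralis luciferase in 1536-well format, with 10 μM D-luciferin and 10 μM ATP as substrates. Luminescence is read across a concentration titration of test compound. IC50 comes from the fitted concentration-response curve and is given as mean ±SD of at least 4 determinations.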

The target in assay [2] is T2, VLuc (Vibrio fischeri luciferase) (Aliivibrio fischeri, UniProt P19907).
T2 sequence (P19907 1-354): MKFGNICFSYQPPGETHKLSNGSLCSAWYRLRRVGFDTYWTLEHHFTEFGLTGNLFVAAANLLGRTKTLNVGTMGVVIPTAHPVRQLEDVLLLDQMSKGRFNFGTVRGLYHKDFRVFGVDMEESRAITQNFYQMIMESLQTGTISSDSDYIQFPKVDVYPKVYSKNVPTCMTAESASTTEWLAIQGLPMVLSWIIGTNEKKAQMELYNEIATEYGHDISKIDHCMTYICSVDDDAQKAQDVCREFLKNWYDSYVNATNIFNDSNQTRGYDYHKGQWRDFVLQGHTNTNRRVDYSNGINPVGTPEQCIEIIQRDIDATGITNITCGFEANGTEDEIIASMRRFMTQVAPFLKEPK
T2 sequence (P19908 1-326 partner): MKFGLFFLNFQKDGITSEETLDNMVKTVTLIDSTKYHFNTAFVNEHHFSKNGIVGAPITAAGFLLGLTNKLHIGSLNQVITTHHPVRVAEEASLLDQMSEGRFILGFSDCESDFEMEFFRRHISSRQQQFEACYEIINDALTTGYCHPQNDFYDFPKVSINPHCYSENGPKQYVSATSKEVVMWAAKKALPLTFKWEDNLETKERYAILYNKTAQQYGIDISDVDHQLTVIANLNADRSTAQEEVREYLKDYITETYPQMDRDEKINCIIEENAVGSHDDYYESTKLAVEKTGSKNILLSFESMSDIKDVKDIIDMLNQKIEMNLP
The experiment in a line: luminescence inhibition, 1536-well CRC, FMN reductase-coupled. The conditions noted are these: read-out: VLuc; 0.1 M sodium phosphate pH 7.0, 0.005% decanal, 0.1 mM NADH, 2 μM FMN, 0.1% BSA; partially purified enzyme.

Assay [3] addresses T3, RLuc (Renilla reniformis luciferase) (Renilla reniformis, UniProt P27652).
T3 sequence (P27652 1-311): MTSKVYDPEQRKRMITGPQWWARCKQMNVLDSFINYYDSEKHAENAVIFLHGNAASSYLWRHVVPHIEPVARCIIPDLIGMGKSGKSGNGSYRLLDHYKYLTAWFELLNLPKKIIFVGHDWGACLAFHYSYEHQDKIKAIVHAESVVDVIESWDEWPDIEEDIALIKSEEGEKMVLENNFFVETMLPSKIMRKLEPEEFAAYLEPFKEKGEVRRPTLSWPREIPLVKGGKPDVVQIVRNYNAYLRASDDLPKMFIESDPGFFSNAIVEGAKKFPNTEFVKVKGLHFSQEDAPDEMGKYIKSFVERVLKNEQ
Briefly: luminescence inhibition, 1536-well CRC. As to conditions: read-out: % inhibition at 57 μM (inactive).

For assay [4], the target named is T4, LmLuc (Luciola mingrelica luciferase) (Luciola mingrelica, UniProt Q26304).
T4 sequence (Q26304 1-548): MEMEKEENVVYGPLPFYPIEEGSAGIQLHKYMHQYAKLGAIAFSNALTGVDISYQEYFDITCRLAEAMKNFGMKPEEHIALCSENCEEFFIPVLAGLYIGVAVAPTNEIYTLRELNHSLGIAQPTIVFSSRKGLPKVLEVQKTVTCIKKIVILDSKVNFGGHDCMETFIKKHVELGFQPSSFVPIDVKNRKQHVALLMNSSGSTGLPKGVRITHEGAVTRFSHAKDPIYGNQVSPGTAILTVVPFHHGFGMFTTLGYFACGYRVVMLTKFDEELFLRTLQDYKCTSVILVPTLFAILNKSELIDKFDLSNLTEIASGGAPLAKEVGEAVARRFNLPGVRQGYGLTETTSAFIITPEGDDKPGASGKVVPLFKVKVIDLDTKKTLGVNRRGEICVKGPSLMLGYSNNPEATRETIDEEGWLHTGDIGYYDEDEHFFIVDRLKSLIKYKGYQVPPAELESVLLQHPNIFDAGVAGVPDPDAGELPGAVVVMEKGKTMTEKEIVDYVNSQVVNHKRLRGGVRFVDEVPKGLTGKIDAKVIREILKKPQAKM
The experiment in a line: luminescence inhibition, 1536-well CRC. An outline of the steps:
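Luciola mingrelica luciferase at 5 nM final in 1536-well format, run by the same protocol as the Photinus enzyme with 10 μM D-luciferin and 10 μM ATP. Luminescence is read over a test-compound titration. IC50 comes from curve fitting and is given as mean ±SD of at least 4 determinations.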

In assay [5] the target is T3, RLuc (Renilla reniformis luciferase). Briefly: luminescence inhibition, 1536-well CRC. In outline: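 Renilla reniformis luciferase in 1536-well format with 5 μM coelenterazine as substrate. Luminescence is measured over a test-compound concentration series. IC50 is taken from the fitted concentration-response curve and given as mean ±SD of at least 4 determinations.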

Assay [6] deals with T1, FLuc (Photinus pyralis luciferase). The experiment in a line: luminescence inhibition, 1536-well CRC. As to conditions: read-out: % inhibition at 57 μM (inactive).
The target of assay [7] is T4, LmLuc (Luciola mingrelica luciferase). The experiment in a line: luminescence inhibition, 1536-well CRC. As to conditions: read-out: % inhibition at 57 μM (inactive).
Where [8] appears, read: read-out: LmLuc, 10 μM D-luciferin and ATP, 5 nM enzyme.
[9] abbreviates: read-out: FLuc, 10 μM D-luciferin and ATP.

This passage reports IC50 and inhibition results from publication PMC3225805 (Chemistry & biology, 2011).

Read-outs that look alike come from different tables or passages of the source.

T1 sequence (P08659 whole entry): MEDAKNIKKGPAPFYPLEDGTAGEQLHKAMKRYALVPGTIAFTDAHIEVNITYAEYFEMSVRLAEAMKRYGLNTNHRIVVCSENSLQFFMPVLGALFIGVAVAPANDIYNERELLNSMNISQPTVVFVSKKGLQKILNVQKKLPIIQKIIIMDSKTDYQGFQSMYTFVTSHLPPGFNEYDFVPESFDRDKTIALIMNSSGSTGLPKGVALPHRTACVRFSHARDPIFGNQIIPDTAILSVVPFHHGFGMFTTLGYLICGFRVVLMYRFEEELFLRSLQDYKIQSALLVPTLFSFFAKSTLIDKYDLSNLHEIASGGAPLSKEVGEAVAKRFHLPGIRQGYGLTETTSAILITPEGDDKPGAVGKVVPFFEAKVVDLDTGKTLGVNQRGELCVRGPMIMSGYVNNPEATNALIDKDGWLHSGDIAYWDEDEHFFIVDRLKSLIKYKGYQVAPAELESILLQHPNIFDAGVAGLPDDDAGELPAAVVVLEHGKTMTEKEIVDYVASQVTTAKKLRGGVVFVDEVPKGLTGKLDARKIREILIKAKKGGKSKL

As to `O=C1O/C(=C\c2ccc(O)cc2)C(O)=C1c1ccc(O)cc1` [compound 1, aspulvinone E], the IC50 is 1.4 ± 1.6 µM in assay [1], greater than 57 µM in assay [2] and 3.6 ± 1.1 µM in assay [4]. In addition, the inhibition (in general, the relative decrease from the control value, in per cent) at 57 µM in assay [3] is less than 20%.
With `CC(C)(O)[C@H]1Cc2cc(/C=C3\OC(=O)C(c4ccc5c(c4)C[C@H](C(C)(C)O)O5)=C3O)ccc2O1` [compound 5, aspulvinone J-CR], the IC50 was 6.5 ± 3.3 µM in assay [2]; 0.1 ± 0.03 µM in assay [4] (setting [8]); greater than 57 µM in assay [5] (read-out: RLuc, 5 μM coelenterazine).
In the case of `COC(=O)[C@@]1(Cc2ccc(O)c(CC=C(C)C)c2)OC(=O)C(O)=C1c1ccc(O)cc1` [compound 10, butyrolactone I], the inhibition at 57 µM in assay [6] and in assay [7] was less than 20% each time. In addition, the IC50 in assay [5] was greater than 57 µM.
Take `COC(=O)[C@]1(Cc2ccc(O)c(CC3OC3(C)C)c2)OC(=O)C(O)=C1c1ccc(O)cc1` (stereo partly drawn) [compound 11, butyrolactone III]: the inhibition at 57 µM in assay [6], in assay [3] and in assay [7] was less than 20% each time.
On to aspulvinone F [compound 2], for which the IC50 is 3.6 ± 1.5 µM in assay [1] (setting [9]); 2.5 ± 0.5 µM in assay [4] (setting [8]); greater than 57 µM in assay [5] (read-out: Ultra, 5 μM coelenterazine).
On to aspulvinone I-CR [compound 4], for which the IC50 in assay [1] (setting [9]) was determined as 0.72 ± 0.4 µM; in assay [2], 12 ± 2.3 µM; in assay [4] (setting [8]) it was 0.5 ± 0.2 µM.
As to aspulvinone M-CR [compound 8], the IC50 was determined as 1.7 ± 1.6 µM in assay [1] (setting [9]), 18 ± 8 µM in assay [2] and 5.3 ± 5.9 µM in assay [4] (setting [8]).
benzofuran [compound 12]: the IC50 in assay [1] (setting [9]) came to 18.6 ± 8.8 µM; in assay [4] (setting [8]) it was 14.8 ± 2.8 µM.
